Calls of active or inactive are those of the source. No cut-off for these calls is given here.
Key:
Rattus norvegicus [1] = assay: Antiinflammatory activity in rat assessed as inhibition of carrageenan-induced rat paw edema at 4.2 mg/kg, po after 3 hrs; format: functional
Method in brief: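 Carrageenan-induced foot paw edema in rats, with the agent given orally. Read-out is % inhibition of inflammation, measured 3 h after the oral dose. Animal work followed protocols approved by the University of Alberta Health Sciences Animal Welfare Committee.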

[2] = molecular target: T1, Prostaglandin G/H synthase 1 (Ovis aries, UniProt P05979); assay: Inhibition of ovine COX1 by enzyme immunoassay
T1 sequence (P05979 whole entry): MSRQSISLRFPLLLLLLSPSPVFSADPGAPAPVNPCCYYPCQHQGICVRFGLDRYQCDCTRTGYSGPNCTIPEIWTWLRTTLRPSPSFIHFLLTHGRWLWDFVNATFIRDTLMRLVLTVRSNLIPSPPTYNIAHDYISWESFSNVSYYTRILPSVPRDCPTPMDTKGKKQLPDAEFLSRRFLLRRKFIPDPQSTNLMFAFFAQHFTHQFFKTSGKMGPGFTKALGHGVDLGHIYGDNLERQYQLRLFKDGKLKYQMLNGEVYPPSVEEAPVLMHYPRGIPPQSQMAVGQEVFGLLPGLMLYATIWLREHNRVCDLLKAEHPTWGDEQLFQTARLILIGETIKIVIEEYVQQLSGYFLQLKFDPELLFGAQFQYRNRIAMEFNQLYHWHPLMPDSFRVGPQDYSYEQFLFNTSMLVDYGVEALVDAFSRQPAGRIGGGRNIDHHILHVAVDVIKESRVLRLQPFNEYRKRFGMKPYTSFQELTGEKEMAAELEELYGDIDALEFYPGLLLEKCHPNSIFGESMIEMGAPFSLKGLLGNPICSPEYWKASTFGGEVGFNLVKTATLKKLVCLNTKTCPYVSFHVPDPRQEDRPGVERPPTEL
Method in brief: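 COX inhibition was measured by enzyme immunoassay kit. IC50 is the mean of two determinations, with deviation from the mean below 10%.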

[3] = molecular target: T2, Prostaglandin G/H synthase 2 (Homo sapiens, UniProt P35354); assay: Inhibition of human recombinant COX2 by enzyme immunoassay
T2 sequence (P35354 whole entry): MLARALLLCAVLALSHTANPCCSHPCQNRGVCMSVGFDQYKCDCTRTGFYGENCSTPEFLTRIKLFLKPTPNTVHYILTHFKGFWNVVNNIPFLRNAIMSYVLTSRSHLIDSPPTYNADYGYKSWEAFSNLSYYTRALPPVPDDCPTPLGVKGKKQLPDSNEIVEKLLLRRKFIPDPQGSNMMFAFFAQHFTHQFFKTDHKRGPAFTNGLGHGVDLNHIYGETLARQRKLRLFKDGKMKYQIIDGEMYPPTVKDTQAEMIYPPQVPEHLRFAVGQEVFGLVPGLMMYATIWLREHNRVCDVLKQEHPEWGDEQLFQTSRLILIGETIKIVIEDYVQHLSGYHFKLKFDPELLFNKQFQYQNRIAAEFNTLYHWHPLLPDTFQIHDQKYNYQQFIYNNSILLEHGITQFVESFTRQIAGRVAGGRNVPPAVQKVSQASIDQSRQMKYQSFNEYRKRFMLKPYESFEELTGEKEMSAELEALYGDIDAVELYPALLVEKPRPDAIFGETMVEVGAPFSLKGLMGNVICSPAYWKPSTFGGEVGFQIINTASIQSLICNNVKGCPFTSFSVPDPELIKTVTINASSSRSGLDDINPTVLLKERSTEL

[4] = Inhibition of potato 5-lipoxygenase by enzyme immunoassay; design: species or system Solanum tuberosum
Rattus norvegicus [5] = assay: Antiinflammatory activity in rat assessed as inhibition of carrageenan-induced rat paw edema at 100 mg/kg, po after 3 hrs; format: functional
Method in brief: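 Carrageenan-induced rat paw edema; test compound given orally at 100 mg/kg. Result is % inhibition of inflammation at 3 h after dosing. Protocol was approved by the University of Alberta Health Sciences Animal Welfare Committee.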

Row | Structure (SMILES) | IC50 [2] [µM] | IC50 [3] [µM] | IC50 [4] [µM] | inhibition in vivo at 4.2 mg/kg (Rattus norvegicus [1]) [%] | inhibition (Rattus norvegicus [5]) | inhibition in vivo at 100 mg/kg (Rattus norvegicus [5]) [%]
1 | COc1ccc2c(c1)c(CC(=O)O)c(C)n2C(=O)c1ccc(Cl)cc1 [INDOMETHACIN] |  |  |  | 50 |  | 
2 | CC(Cc1ccc(O)c(O)c1)C(C)Cc1ccc(O)c(O)c1 (centres undefined) [NORDIHYDROGUAIARETIC ACID] |  |  | 13 |  |  | 
3 | COc1ccc2c(c1)c(CC(=O)O)c(C)n2C(=O)c1ccn(C(F)F)c(=O)c1 | > 100 | > 100 | > 100 |  |  | 25.5

More lines, main results first:

Row | IC50 [2] [µM] | IC50 [3] [µM] | IC50 [4] [µM] | Structure (SMILES) | inhibition in vivo at 4.2 mg/kg (Rattus norvegicus [1]) [%] | inhibition (Rattus norvegicus [5]) | inhibition in vivo at 100 mg/kg (Rattus norvegicus [5]) [%]
4 | > 100 | 31 | > 100 | COc1ccc2c(c1)c(CC(=O)O)c(C)n2Cc1ccn(C(F)F)c(=O)c1 |  | inactive | 
5 | > 100 | > 100 | > 100 | COc1ccc2c(c1)c(CC(=O)O)c(C)n2Cc1ccc(=O)n(C(F)F)c1 |  |  | 16

— ChEMBL document CHEMBL1255513, “Synthesis and biological evaluation of indomethacin analogs possessing a N-difluoromethyl-1,2-dihydropyrid-2-one ring system: a search for novel cyclooxygenase and lipoxygenase inhibitors” (Bioorg Med Chem Lett, 2010)
